# Experiments:
# [1] = system: Vero; experiment: Cytotoxicity against african green monkey Vero after 72 hrs by MTT assay; assay type: cell-based; conditions: Chlorocebus sabaeus
# Summary of the method: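 Mammalian Vero cells were used to determine IC50. The read-out was cellular reduction of MTT to a formazan product, measured with a non-radioactive cell proliferation kit.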
# [2] = system: Mycobacterium tuberculosis; experiment: Antitubercular activity against Mycobacterium tuberculosis ATCC 35801 infected in CD1 mouse lung at 25 mg/kg, iv after 6 weeks; assay type: functional
# Summary of the method: (§1)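 Female CD-1 mice, 6 weeks old, six per group, were infected intravenously via the caudal vein with 10^6 to 10^7 viable organisms. Dosing at 25 mg/kg intraperitoneally began 10 days after infection. Viable counts came from serial 10-fold dilutions on 7H10 agar after incubation at 37 °C in ambient air for up to 6 weeks, compared with vehicle-treated controls.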
# [3] = system: Mycobacterium tuberculosis; experiment: Antitubercular activity against Mycobacterium tuberculosis H37Rv after 6 weeks; assay type: functional
# Summary of the method: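 Lowenstein-Jensen slope assay. DMSO stocks of 250 and 10 µg/mL were each mixed 0.8 mL into 7.2 mL L.J. medium, then inspissated at 75-80 °C for 3 days. A loopful of culture was dispersed with glass beads in sterile water by vortexing for 2 min and streaked onto the slopes. DMSO-only and drug-free media served as controls. Bacterial counts were read after 6 weeks at 37 °C.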
# [4] = system: Mycobacterium tuberculosis; experiment: Antitubercular activity against Mycobacterium tuberculosis ATCC 35801 infected in CD1 mouse spleen at 25 mg/kg, iv after 6 weeks; assay type: functional; summary of the method: as §1
Compound,IC50 [1],log10cfu [2],MIC [3],log10cfu [4]
O=C(c1ccncc1)N1N=C(c2cc3ccccc3o2)CC1c1cccc([N+](=O)[O-])c1 (stereo not given),> 240 µM,10.8,7.5 µg/mL,11.6
COc1ccc(C2CC(c3cc4ccccc4o3)=NN2C(=O)c2ccncc2)c(O)c1 (stereo not given),> 191 µM,6.98,3.3 µg/mL,6.52
O=C(c1ccncc1)N1N=C(c2cc3ccccc3o2)CC1c1ccc(O)cc1 (stereo not given),> 200 µM,7.46,4.5 µg/mL,8.2
O=C(c1ccncc1)N1N=C(c2cc3ccccc3o2)CC1c1ccc(Cl)cc1 (stereo not given),> 221 µM,13.8,11.5 µg/mL,12.4
O=C(c1ccncc1)N1N=C(c2cc3ccccc3o2)CC1c1ccccc1Cl (stereo not given),> 211 µM,12.5,10.6 µg/mL,12.2
O=C(c1ccncc1)N1N=C(c2cc3ccccc3o2)CC1c1ccccc1[N+](=O)[O-] (stereo not given),> 245 µM,9.5,8.2 µg/mL,10.5
COc1ccc(C2CC(c3cc4ccccc4o3)=NN2C(=O)c2ccncc2)cc1 (stereo not given),> 200 µM,8.6,6.8 µg/mL,9.24
O=C(c1ccncc1)N1N=C(c2cc3ccccc3o2)CC1c1ccccc1 (stereo not given),> 210 µM,9.4,8.5 µg/mL,10.6
O=C(c1ccncc1)N1N=C(c2cc3ccccc3o2)CC1c1ccco1 (stereo not given),> 208 µM,11.4,9.6 µg/mL,12.6
O=C(c1ccncc1)N1N=C(c2cc3ccccc3o2)CC1/C=C/c1ccccc1 (stereo not given),> 212 µM,10.8,8.6 µg/mL,11.6
CCn1cc(C(=O)N2N=C(c3cc4ccccc4o3)CC2c2ccccc2O)c(=O)c2ccc(C)nc21 (stereo not given),> 158 µM,4.11,1.2 µg/mL,5.36
CCn1cc(C(=O)N2N=C(c3cc4ccccc4o3)CC2c2ccccc2OC)c(=O)c2ccc(C)nc21 (stereo not given),> 188 µM,6.87,5.5 µg/mL,6.13
CCn1cc(C(=O)N2N=C(c3cc4ccccc4o3)CC2c2ccc(N(C)C)cc2)c(=O)c2ccc(C)nc21 (stereo not given),> 207 µM,4.82,9.2 µg/mL,6.53
CCn1cc(C(=O)N2N=C(c3cc4ccccc4o3)CC2c2ccccc2C(=O)O)c(=O)c2ccc(C)nc21 (stereo not given),> 196 µM,5.12,4.5 µg/mL,6.16
CCn1cc(C(=O)N2N=C(c3cc4ccccc4o3)CC2c2cccc([N+](=O)[O-])c2)c(=O)c2ccc(C)nc21 (stereo not given),> 164 µM,2.65,2.3 µg/mL,3.25
CCn1cc(C(=O)N2N=C(c3cc4ccccc4o3)CC2c2ccc(OC)cc2O)c(=O)c2ccc(C)nc21 (stereo not given),> 154 µM,8.42,4.2 µg/mL,9.28
CCn1cc(C(=O)N2N=C(c3cc4ccccc4o3)CC2c2ccc(O)cc2)c(=O)c2ccc(C)nc21 (stereo not given),> 148 µM,5.49,3.2 µg/mL,7.21
CCn1cc(C(=O)N2N=C(c3cc4ccccc4o3)CC2c2ccc(Cl)cc2)c(=O)c2ccc(C)nc21 (stereo not given),> 160 µM,11.52,8.3 µg/mL,12.12
CCn1cc(C(=O)N2N=C(c3cc4ccccc4o3)CC2c2ccccc2Cl)c(=O)c2ccc(C)nc21 (stereo not given),> 178 µM,10.85,7.8 µg/mL,10.96
CCn1cc(C(=O)N2N=C(c3cc4ccccc4o3)CC2c2ccccc2[N+](=O)[O-])c(=O)c2ccc(C)nc21 (stereo not given),> 85.4 µM,5.67,1.9 µg/mL,6.12
O=C(c1ccncc1)N1N=C(c2cc3ccccc3o2)CC1c1ccccc1O (stereo not given),> 195 µM,7.2,3.7 µg/mL,9.45
COc1ccccc1C1CC(c2cc3ccccc3o2)=NN1C(=O)c1ccncc1 (stereo not given),> 202 µM,9.65,6.5 µg/mL,10.6
CCn1cc(C(=O)N2N=C(c3cc4ccccc4o3)CC2c2ccc(OC)cc2)c(=O)c2ccc(C)nc21 (stereo not given),> 156 µM,9.32,6.3 µg/mL,10.77
CCn1cc(C(=O)N2N=C(c3cc4ccccc4o3)CC2c2ccccc2)c(=O)c2ccc(C)nc21 (stereo not given),> 210 µM,12.23,9.8 µg/mL,12.98
CN(C)c1ccc(C2CC(c3cc4ccccc4o3)=NN2C(=O)c2ccncc2)cc1 (stereo not given),> 211 µM,14.4,9.2 µg/mL,15.8
O=C(O)c1ccccc1C1CC(c2cc3ccccc3o2)=NN1C(=O)c1ccncc1 (stereo not given),> 171 µM,6.24,2.2 µg/mL,5.42
CCn1cc(C(=O)N2N=C(c3cc4ccccc4o3)CC2c2ccco2)c(=O)c2ccc(C)nc21 (stereo not given),> 186 µM,9.66,7.5 µg/mL,10.52
CCn1cc(C(=O)N2N=C(c3cc4ccccc4o3)CC2/C=C/c2ccccc2)c(=O)c2ccc(C)nc21 (stereo not given),> 169 µM,4.61,5.5 µg/mL,6.32
NNC(=O)c1ccncc1 [ISONIAZID],> 130 µM,4.62,0.32 µg/mL,5.45
CO[C@H]1/C=C/O[C@@]2(C)Oc3c(C)c(O)c4c(O)c(c(/C=N/N5CCN(C)CC5)c(O)c4c3C2=O)NC(=O)/C(C)=C\C=C\[C@H](C)[C@H](O)[C@@H](C)[C@@H](O)[C@@H](C)[C@H](OC(C)=O)[C@@H]1C [RIFAMPIN],> 74.5 µM,3.21,0.6 µg/mL,3.98

# Source: ChEMBL document CHEMBL1240433, “Design, synthesis, and antitubercular evaluation of novel series of 3-benzofuran-5-aryl-1-pyrazolyl-pyridylmethanone and 3-benzofuran-5-aryl-1-pyrazolylcarbonyl-4-oxo-naphthyridin analogs” (Eur J Med Chem, 2010)
